Source: PubChem BioAssay (several laboratories)
SENP8 block-1 – blocks the human protease SENP8 | Q96LD8 | purified SENP8, Z-RLRGG-aminoluciferin cleavage, luminescence | inhibition, % at 10 µM | actives 1.2% (n = 330,000); in the data active = inhibition above about 50%
Target sequence (Q96LD8 whole entry, looked up): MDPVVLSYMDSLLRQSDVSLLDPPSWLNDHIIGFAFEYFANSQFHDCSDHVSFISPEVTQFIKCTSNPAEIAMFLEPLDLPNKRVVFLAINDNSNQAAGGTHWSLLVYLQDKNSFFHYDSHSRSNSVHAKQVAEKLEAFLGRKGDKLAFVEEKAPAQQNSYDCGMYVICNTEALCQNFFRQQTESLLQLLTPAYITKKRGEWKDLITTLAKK
Platelet DG rel – modulates dense granule release in human platelets; inhibition, %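 (compounds screened at 7.5 µM in platelet-rich plasma)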; human platelet-rich plasma, SFLLRN dense granule ATP release, luminescence; AID 1663; actives 0.22% (n = 300,000);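 active = mean replicate score, as percent of positive control, at or above 50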
SENP8 block-2 – inhibitors of human SENP8 protease; recombinant SENP8, Nedd8 substrate fluorescence; inhibition, % at 20 µM; actives 0.64% (n = 360,000); in the data active = inhibition mostly above about 40%, no sharp cut-off; inactive = mostly below about 27%
SENP1 inh – blocks the human SENP1 SUMO protease catalytic domain; recombinant SENP1 catalytic domain, CyPet-SUMO1-YPet FRET cleavage; actives 0.21% (n = 360,000); Q9P0U3; AID 624204; inhibition, % at 10 µM;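 active = inhibition at least 30% at 10 µM, raw YFP signal under a set limit, fluorescence ratio 0.5 to 1.5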;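 note: 0% = enzyme with DMSO and 100% = no enzyme wells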
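Test system: hSENP1 catalytic domain, recombinant; Amount: 20 pM final SENP1 enzyme; Medium: Tris pH 8 buffer plus EDTA, NaCl, BME, BSA, NP40, catalase; Schedule: 50 min enzyme reaction, room temperature, light-protected; Technique: FRET fluorescence in CFP and YFP emission channels; Controls: no-enzyme wells low, DMSO-plus-enzyme wells high control.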
SENP7 block – blocks the human protease SENP7. recombinant SENP7, Z-RLRGG-aminoluciferin luminescence, 40 min. inhibition, % at 5 µM. actives 1.5% (n = 330,000);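 active = inhibition above about 50% at the single test dose, limit read from the data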;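 note: plate controls were DMSO with enzyme for no effect and no enzyme buffer wells for full effect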
Target sequence (Q9BQF6 706-1050 limits assumed): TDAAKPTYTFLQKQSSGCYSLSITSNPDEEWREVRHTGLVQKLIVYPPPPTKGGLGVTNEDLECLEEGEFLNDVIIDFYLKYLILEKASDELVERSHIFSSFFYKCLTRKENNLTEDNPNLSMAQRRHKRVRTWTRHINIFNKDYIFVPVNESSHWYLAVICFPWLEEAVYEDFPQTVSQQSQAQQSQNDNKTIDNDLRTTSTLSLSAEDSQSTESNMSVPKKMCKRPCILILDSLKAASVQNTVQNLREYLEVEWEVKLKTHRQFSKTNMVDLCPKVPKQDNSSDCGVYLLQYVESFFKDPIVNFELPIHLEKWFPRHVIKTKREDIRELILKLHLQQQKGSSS
SENP6 inh – inhibitors of human SENP6 protease; Q9GZR1; Recombinant SENP6 catalytic domain, aminoluciferin luminescence; inhibition, % at 10 µM; actives 1.8% (n = 330,000); AID 2599;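 active = inhibition above about 50% at the single tested dose, limit read from the data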;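 note: plate controls were DMSO wells with enzyme for no effect and DMSO wells lacking enzyme for full effect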
Numbers without * were called inactive; i = inactive; . = not tested or not shown. Most compounds without a hit are left out; they make up all but 2.6% or so of the library.

SMILES | SENP8 block-1 | Platelet DG rel | SENP8 block-2 | SENP1 inh | SENP7 block | SENP6 inh
CN1C(=S)N(c2cccnc2)C(=O)/C1=C\c1ccc(N(C)C)cc1 | . | 2 | 38 | 61* | . | .
O=C1NC(c2ccccc2)N=C2Oc3ccccc3C=C12 (stereo unspecified) | . | . | i | -72 | . | .
CN(c1ccccc1)S(=O)(=O)c1cc(C(=O)Nc2ccccc2N2CCOCC2)ccc1Cl | . | . | 17 | 1 | . | .
CCN1C[C@@H]2[C@@H]3C(=O)N(Cc4ccccc4)C(=O)[C@@H]3[C@](CC)(C1=O)N2C(=O)c1ccc(Cl)c(Cl)c1 | . | . | 0 | 2 | . | .
O=[N+]([O-])c1cccnc1N/N=C/c1ccccc1O | 87* | 43 | 10 | 4 | 97* | 93*
O=C(Nc1ccc2[nH]ccc2c1)c1ccccc1 | -3 | 18 | -10 | 2 | -1 | 8
COc1cc(Br)cc(/C=C/c2ccc3cccc(O)c3n2)c1O | -20 | -2 | -35 | 67* | -12 | 8
CCOC(=O)c1ccc(N2NC(=O)/C(=C/c3ccc(OC(=O)c4ccco4)c(OC)c3)C2=O)cc1 | -12 | 20 | . | . | -1 | -18
CC(=O)N(C)c1ccc(C=C2C=Cc3ccccc32)cc1 | . | . | 25 | 1 | . | .
O=C(O)CSc1nnc(-c2ccc(Cl)cc2Cl)n1Cc1ccccc1 | 0 | -2 | 11 | 0 | 2 | 16
O=C(NCCc1ccccc1)c1ccc2c(=O)[nH]c3c(C(=O)NCC4CCCO4)sc(=S)n3c2c1 (stereo unspecified) | 37 | 23 | 14 | 54* | 7 | 34
O=C(c1cc(-c2cccs2)on1)N1CCOCC1 | -5 | 0 | 10 | 1 | -3 | -10
CCCCN1/C(=C/c2ccc3ccccc3[n+]2CC)Sc2ccccc21 | -1 | -7 | 12 | 70* | 8 | 3
CC(C)(C)c1cc(NC(=O)c2cccs2)no1 | 88* | 12 | 2 | 3 | 95* | 89*
c1ccc(-c2noc(-c3cccc4ccccc34)n2)cc1 | 11 | 9 | -396 | 0 | 49 | 31
O=S(=O)(/N=C/c1c(O)ccc2ccccc12)c1ccccc1 | 2 | -7 | -51 | -50 | 10 | 15
Cc1cccc(OC(=O)c2cccnc2)c1C | 3 | -2 | 10 | 1 | -3 | 6
Cc1ccc(-c2cc(C(=O)NCc3ccco3)c3ccccc3n2)o1 | 0 | 56* | -409 | 4 | 3 | -23
CC1=NN(c2ccccc2)C(=O)/C1=C\N(O)c1ccccc1 | 7 | 8 | 76* | 3 | 36 | 25
O=C1C(Cl)=C(Nc2ccc(O)cc2)C(=O)c2ccccc21 | 11 | 1 | 41* | 1 | 0 | 26
COc1ccc(-c2nc(C#N)c(NC(C)c3ccccc3)o2)cc1OC (stereo unspecified) | -7 | 70* | -499 | -14 | -5 | -4
COC(=O)C1=C(CS(=O)(=O)c2ccccc2)NC(=O)NC1c1ccc(OC)c(OC)c1 (stereo unspecified) | -1 | 1 | 6 | 1 | -4 | 2
CCC(C)(C)C1CCc2[nH]nc(C(=O)N/N=C(\C)c3ccco3)c2C1 (stereo unspecified) | 46 | 3 | 26 | 0 | 39 | 58*
CC1(C)OC(c2ccccc2)=C/C(=C/C=C2C(=O)c3ccccc3C2=O)O1 | 8 | 17 | 59* | 95* | 3 | -15
CCCC1(c2ccccc2)NC(=O)N(CC(=O)NCc2ccc(OC)cc2)C1=O (stereo unspecified) | -1 | 17 | 12 | 1 | 6 | 14
SMILES | SENP8 block-1 | Platelet DG rel | SENP8 block-2 | SENP1 inh | SENP7 block | SENP6 inh
O=S(=O)(/N=C(/Nc1nc2ccccc2s1)c1ccccc1)c1ccc(F)cc1 | 1 | . | -5 | 2 | 9 | 19
CCOC(=O)CN1C(=O)S/C(=C/c2ccc(N3CCCCC3)o2)C1=O | 4 | 1 | 22 | 51 | 1 | -7
COc1ccc(CNC(=O)c2cn(Cc3ccccc3F)c(=O)s2)cc1 | . | . | -5 | -4 | . | .
CN1C(=O)/C(=C2\SC(N)=NC2=O)c2ccccc21 | 8 | 3 | 43* | 1 | -6 | -9
CCOC(=O)C(NC(=O)C1C(C)N1S(=O)(=O)c1ccc(C)cc1)C(=O)OCC (stereo unspecified) | 9 | -11 | 0 | -2 | 1 | -2
COC(=O)c1sccc1NC(=O)/C=C/c1ccc(Cl)cc1 | 58* | -26 | -40 | 3 | 95* | 74*
Cc1ccc2c(c1)cc1c(=O)n(CC(=O)NCCCc3ccccc3)nc(C)n12 | -10 | -3 | -130 | -1 | -11 | -2
Brc1ccccc1-c1nnc(-c2cccnc2)o1 | -8 | 4 | 9 | 1 | 5 | 11
Cc1[nH]n(-c2ccccc2)c(=O)c1/C=N/c1ccccn1 | 1 | 3 | 41* | 0 | 1 | -10
CC(C)(C)OC(=O)N1CCc2onc(-c3ccccc3F)c2C1=O | . | . | 8 | -1 | . | .
Cc1ccc(CCNC(=O)c2coc3nc4ccccc4nc23)cc1 | -8 | 3 | -493 | 10 | -5 | 3
O=C1C(O)=C(O)C(=O)c2ccccc21 | 58* | . | 61* | 4 | 55* | 80*
Nc1c(Cl)ncnc1N/N=C/c1ccc(O)cc1 | 95* | 72* | -137 | 1 | 96* | 96*
COc1ccc(/C(C)=N/NC(=O)CNC(=O)C(c2ccccc2)c2ccccc2)c(OC)c1 | -4 | 3 | 6 | 1 | 1 | 22
COc1ccc(C(=O)Nc2ccc3[nH]ccc3c2)cc1 | 16 | 58* | 0 | 2 | 47 | 31
Cc1cc2nc(-c3cccnc3SCC(=O)NC3CC3)[nH]c2cc1C | 81* | 1 | . | . | 90* | 88*
O=C1C(=O)N(CCCN2CCOCC2)C(c2ccc([N+](=O)[O-])cc2)/C1=C(/O)c1ccc2c(c1)OCO2 (stereo unspecified) | 1 | -1 | 10 | -5 | -14 | 3
COc1ccc(CCNCc2cc(C)n(-c3ccc(OC)cc3)c2C)cc1 | -10 | -6 | 46* | -4 | -9 | -8
CC(NC(=O)C(C)N1CCN(Cc2ccccc2)CC1)c1ccc(F)cc1 (stereo unspecified) | 0 | 4 | 1 | -1 | 3 | -10
CCc1nn2c(=O)c(S(=O)(=O)Nc3ccc(C(C)C)cc3)c(C)nc2s1 | -5 | . | 23 | 0 | -13 | -8
Nc1n[nH]c(N)c1N=Nc1ccccc1F | -6 | 8 | 34* | 1 | 0 | -12
Fc1ccc(CSc2ccc(-c3cccs3)nn2)cc1 | -14 | 8 | 15 | 3 | 12 | -18
O=C(O)c1cccc(NC(=S)NC(=O)c2ccc3ccccc3c2)c1 | 87* | 1 | -4 | 0 | 71* | 93*
CCOC(=O)C1CCCN(C2=C(NS(=O)(=O)c3ccc(Br)cc3)C(=O)c3ccccc3C2=O)C1 (stereo unspecified) | 16 | -3 | 58* | 2 | 39 | 43
O=C1O/C(=C/c2ccccc2)c2ccccc21 | 22 | -8 | -29 | 1 | 27 | 59*
